Reference: BindingDB's records for doi:10.1021/jm0101702 (Abbott Laboratories, 2001)

Legend:
[1] = Inhibition of VCAM-1 in human endothelial cells
[2] = target: T1, Vascular cell adhesion protein 1 (Homo sapiens, UniProt P19320); assay: In vitro inhibitory potency compared to PMA induced VCAM-1 in human endothelial cells (ELISA assay)
T1 sequence (P19320 whole entry): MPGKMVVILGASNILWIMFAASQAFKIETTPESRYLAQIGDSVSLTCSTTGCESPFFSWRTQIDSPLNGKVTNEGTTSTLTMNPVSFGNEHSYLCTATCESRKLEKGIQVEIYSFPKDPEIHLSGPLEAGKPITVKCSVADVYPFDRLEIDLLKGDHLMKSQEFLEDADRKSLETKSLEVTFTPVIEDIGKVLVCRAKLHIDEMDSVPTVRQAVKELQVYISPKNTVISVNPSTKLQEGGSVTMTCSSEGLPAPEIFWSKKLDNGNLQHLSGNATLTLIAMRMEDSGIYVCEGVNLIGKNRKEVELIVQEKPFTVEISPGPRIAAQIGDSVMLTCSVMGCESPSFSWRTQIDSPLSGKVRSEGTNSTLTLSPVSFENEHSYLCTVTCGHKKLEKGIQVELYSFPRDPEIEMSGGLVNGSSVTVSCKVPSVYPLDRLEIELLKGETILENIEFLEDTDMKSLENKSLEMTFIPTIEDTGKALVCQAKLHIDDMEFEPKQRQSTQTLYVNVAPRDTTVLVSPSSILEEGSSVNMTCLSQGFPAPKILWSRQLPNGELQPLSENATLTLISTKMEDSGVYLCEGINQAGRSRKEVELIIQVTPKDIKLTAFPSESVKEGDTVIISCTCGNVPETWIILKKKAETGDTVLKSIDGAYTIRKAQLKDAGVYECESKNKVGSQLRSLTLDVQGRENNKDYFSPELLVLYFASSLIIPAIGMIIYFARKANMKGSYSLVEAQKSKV
Summary of the method: (§1)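 Whole-cell ELISA on primary HUVECs plated at 5 × 10^4 cells/mL in EBM/2% FBS with growth supplements. Compound preincubated 24 h at 37 °C, then inducer added (TNFα at 5 ng/mL final, or IL-1β or PMA in its place) for 6 h at 37 °C. Mouse monoclonal anti-E-selectin, anti-ICAM-1 or anti-VCAM-1 was applied overnight at 4 °C, then HRP anti-mouse IgG. Detection with OPD, A490. Triplicate assays.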

[3] = target: T1, Vascular cell adhesion protein 1; assay: In vitro inhibitory potency compared to IL1-beta induced VCAM-1 in human endothelial cells (ELISA assay)
Summary of the method: as §1

[4] = target: T1, Vascular cell adhesion protein 1; assay: In vitro inhibitory potency compared to TNF-alpha induced VCAM-1 in human endothelial cells (ELISA assay)
Summary of the method: as §1

Row | SMILES | IC50 [1] [µM] | other results
1 | CCOC(=O)c1cccc(Oc2cncc3sc(C(N)=O)cc23)c1 [3-(2-Carbamoyl-thieno[2,3-c]pyridin-4-yloxy)-benzoic acid ethyl ester] | > 1 | 
2 | NC(=O)c1cc2c(Oc3ccc(Cl)cc3Br)cncc2s1 [4-(2-Bromo-4-chloro-phenoxy)-thieno[2,3-c]pyridine-2-carboxylic acid amide] | 0.33 | 
3 | CCOC(=O)c1ccc(Oc2cncc3sc(C(N)=O)cc23)cc1 [4-(2-Carbamoyl-thieno[2,3-c]pyridin-4-yloxy)-benzoic acid ethyl ester] | > 1 | 
4 | NC(=O)c1cc2c(Oc3cccc(Br)c3)cncc2s1 [4-(3-Bromo-phenoxy)-thieno[2,3-c]pyridine-2-carboxylic acid amide] | > 1 | 
5 | NC(=O)c1cc2c(Oc3cccc(C(F)(F)F)c3)cncc2s1 [4-(3-Trifluoromethyl-phenoxy)-thieno[2,3-c]pyridine-2-carboxylic acid amide] | > 1 | 
6 | NC(=O)c1cc2c(Oc3ccc(N)cc3)cncc2s1 [4-(4-Amino-phenoxy)-thieno[2,3-c]pyridine-2-carboxylic acid amide] | 0.064 | 
7 | NC(=O)c1cc2c(Oc3ccc(Br)cc3)cncc2s1 [4-(4-Bromo-phenoxy)-thieno[2,3-c]pyridine-2-carboxylic acid amide] | 0.048 | IC50 [2]: 0.02 µM; IC50 [3]: 0.007 µM; IC50 [4]: 0.008 µM
8 | Cc1cc(Cl)ccc1Oc1cncc2sc(C(N)=O)cc12 [4-(4-Chloro-2-methyl-phenoxy)-thieno[2,3-c]pyridine-2-carboxylic acid amide] | > 1 | 
9 | NC(=O)c1cc2c(Oc3ccc(Cl)c(F)c3)cncc2s1 [4-(4-Chloro-3-fluoro-phenoxy)-thieno[2,3-c]pyridine-2-carboxylic acid amide] | > 1 | 
10 | CNC(=O)c1cc2c(Oc3ccc(-n4ccnc4)cc3)cncc2s1 [4-(4-Imidazol-1-yl-phenoxy)-thieno[2,3-c]pyridine-2-carboxylic acid methylamide] | 0.019 | 
11 | NC(=O)c1cc2c(Oc3ccc(I)cc3)cncc2s1 [4-(4-Iodo-phenoxy)-thieno[2,3-c]pyridine-2-carboxylic acid amide] | > 0.01 | 
12 | CC(C)c1ccc(Oc2cncc3sc(C(N)=O)cc23)cc1 [4-(4-Isopropyl-phenoxy)-thieno[2,3-c]pyridine-2-carboxylic acid amide] | > 0.1 | 
13 | COCc1ccc(Oc2cncc3sc(C(N)=O)cc23)cc1 [4-(4-Methoxymethyl-phenoxy)-thieno[2,3-c]pyridine-2-carboxylic acid amide] | 0.023 | 
14 | CNC(=O)c1cc2c(Oc3ccc(COC)cc3)cncc2s1 [4-(4-Methoxymethyl-phenoxy)-thieno[2,3-c]pyridine-2-carboxylic acid methylamide] | > 0.024 | 
15 | CNC(=O)c1cc2c(Oc3ccc(N4CCOCC4)cc3)cncc2s1 [4-(4-Morpholin-4-yl-phenoxy)-thieno[2,3-c]pyridine-2-carboxylic acid methylamide] | > 1 | 
16 | CNC(=O)c1cc2c(Oc3ccc(-n4cncn4)cc3)cncc2s1 [4-(4-[1,2,4]Triazol-1-yl-phenoxy)-thieno[2,3-c]pyridine-2-carboxylic acid methylamide] | 0.24 | 
17 | CNC(=O)c1cc2c(Oc3ccc(C=CC(=O)NCCc4cnc[nH]4)cc3)cncc2s1 [4-(4-{2-[2-(1H-Imidazol-4-yl)-ethylcarbamoyl]-vinyl}-phenoxy)-thieno[2,3-c]pyridine-2-carboxylic acid methylamide] | > 1 | 
18 | CCOCCOCCOCC(F)(F)c1ccc(Oc2cncc3sc(C(=O)NC)cc23)cc1 [4-(4-{2-[2-(2-Ethoxy-ethoxy)-ethoxy]-1,1-difluoro-ethyl}-phenoxy)-thieno[2,3-c]pyridine-2-carboxylic acid methylamide] | 0.17 | 
19 | CNC(=O)c1cc2c(Oc3ccc(-c4ccccc4)cc3)cncc2s1 [4-(Biphenyl-4-yloxy)-thieno[2,3-c]pyridine-2-carboxylic acid methylamide] | 0.079 | 

Row | SMILES | IC50 [1] [µM] | other results
20 | NC(=O)c1cc2c(Oc3ccc(C(O)CO)cc3)cncc2s1 (stereo unspecified) [4-[4-(1,2-Dihydroxy-ethyl)-phenoxy]-thieno[2,3-c]pyridine-2-carboxylic acid amide] | 0.93 | 
21 | NC(=O)c1cc2c(Oc3ccc(C(=O)N(C(=O)NC4CCCCC4)C4CCCCC4)cc3)cncc2s1 [4-[4-(1,3-Dicyclohexyl-ureidocarbonyl)-phenoxy]-thieno[2,3-c]pyridine-2-carboxylic acid amide] | > 1 | 
22 | CNC(=O)c1cc2c(Oc3ccc(-c4nnn[nH]4)cc3)cncc2s1 [4-[4-(1H-Tetrazol-5-yl)-phenoxy]-thieno[2,3-c]pyridine-2-carboxylic acid methylamide] | > 1 | 
23 | COCCOCc1ccc(Oc2cncc3sc(C(N)=O)cc23)cc1 [4-[4-(2-Methoxy-ethoxymethyl)-phenoxy]-thieno[2,3-c]pyridine-2-carboxylic acid amide] | > 1 | 
24 | CNC(=O)c1cc2c(Oc3ccc(COCCOC)cc3)cncc2s1 [4-[4-(2-Methoxy-ethoxymethyl)-phenoxy]-thieno[2,3-c]pyridine-2-carboxylic acid methylamide] | > 1 | 
25 | NC(=O)c1cc2c(Oc3ccc(C(=O)NCCN4CCOCC4)cc3)cncc2s1 [4-[4-(2-Morpholin-4-yl-ethylcarbamoyl)-phenoxy]-thieno[2,3-c]pyridine-2-carboxylic acid amide] | > 1 | 
26 | CNC(=O)c1cc2c(Oc3ccc(C(=O)NCCN4CCOCC4)cc3)cncc2s1 [4-[4-(2-Morpholin-4-yl-ethylcarbamoyl)-phenoxy]-thieno[2,3-c]pyridine-2-carboxylic acid methylamide] | > 1 | 
27 | NC(=O)c1cc2c(Oc3ccc(/C=C/C(=O)NCCN(CCO)CCO)cc3)cncc2s1 [4-[4-(2-{2-[Bis-(2-hydroxy-ethyl)-amino]-ethylcarbamoyl}-vinyl)-phenoxy]-thieno[2,3-c]pyridine-2-carboxylic acid amide] | > 1 | 
28 | CNC(=O)c1cc2c(Oc3ccc(/C=C/C(=O)NCCN(CCO)CCO)cc3)cncc2s1 [4-[4-(2-{2-[Bis-(2-hydroxy-ethyl)-amino]-ethylcarbamoyl}-vinyl)-phenoxy]-thieno[2,3-c]pyridine-2-carboxylic acid methylamide] | > 1 | 
29 | CNC(=O)c1cc2c(Oc3ccc(-c4cncn4C)cc3)cncc2s1 [4-[4-(3-Methyl-3H-imidazol-4-yl)-phenoxy]-thieno[2,3-c]pyridine-2-carboxylic acid methylamide] | > 0.18 | 
30 | CNC(=O)c1cc2c(Oc3ccc(-c4noc(C(F)(F)F)n4)cc3)cncc2s1 [4-[4-(5-Trifluoromethyl-[1,2,4]oxadiazol-3-yl)-phenoxy]-thieno[2,3-c]pyridine-2-carboxylic acid methylamide] | > 1 | 
31 | NC(=O)c1cc2c(Oc3ccc(C(=O)N4CCOCC4)cc3)cncc2s1 [4-[4-(Morpholine-4-carbonyl)-phenoxy]-thieno[2,3-c]pyridine-2-carboxylic acid amide] | > 1 | 
32 | CNC(=O)c1cc2c(Oc3ccc(C(=N)NO)cc3)cncc2s1 [4-[4-(N-Hydroxycarbamimidoyl)-phenoxy]-thieno[2,3-c]pyridine-2-carboxylic acid methylamide] | > 1 | 
33 | NC(=O)c1cc2c(Oc3ccc(COC4CCCCO4)cc3)cncc2s1 (stereo unspecified) [4-[4-(Tetrahydro-pyran-2-yloxymethyl)-phenoxy]-thieno[2,3-c]pyridine-2-carboxylic acid amide] | > 1 | 
34 | Cc1ccc(Oc2cncc3sc(C(N)=O)cc23)cc1 [4-p-Tolyloxy-thieno[2,3-c]pyridine-2-carboxylic acid amide] | 11 | 
35 | NC(=O)c1cc2c(Oc3ccc(/C=C/C(=O)NCC(O)CO)cc3)cncc2s1 (stereo unspecified) [4-{4-[2-(2,3-Dihydroxy-propylcarbamoyl)-vinyl]-phenoxy}-thieno[2,3-c]pyridine-2-carboxylic acid amide] | > 1 | 
36 | CNC(=O)c1cc2c(Oc3ccc(/C=C/C(=O)NCC(O)CO)cc3)cncc2s1 (stereo unspecified) [4-{4-[2-(2,3-Dihydroxy-propylcarbamoyl)-vinyl]-phenoxy}-thieno[2,3-c]pyridine-2-carboxylic acid methylamide] | > 1 | 
37 | NC(=O)c1cc2c(Oc3ccc(/C=C/C(=O)NCCN4CCOCC4)cc3)cncc2s1 [4-{4-[2-(2-Morpholin-4-yl-ethylcarbamoyl)-vinyl]-phenoxy}-thieno[2,3-c]pyridine-2-carboxylic acid amide] | > 1 | 
38 | CNC(=O)c1cc2c(Oc3ccc(/C=C/C(=O)NCCN4CCOCC4)cc3)cncc2s1 [4-{4-[2-(2-Morpholin-4-yl-ethylcarbamoyl)-vinyl]-phenoxy}-thieno[2,3-c]pyridine-2-carboxylic acid methylamide] | > 1 | 
